# According to ChEMBL document CHEMBL5257128, “Design, synthesis and biological evaluation of covalent peptidomimetic 3CL protease inhibitors containing nitrile moiety” (Bioorg Med Chem, 2023):
# What was measured:
# [1] = tested on: SARS-CoV-2; test: Antiviral activity against SARS-CoV-2 infected in African green monkey Vero E6 cells pre-incubated for 1 hr followed by viral infection measured after 2 hrs by qRT-PCR analysis; assay type: functional, organism-based; settings: Severe acute respiratory syndrome coronavirus 2, Vero C1008
# [2] = Metabolic stability in human liver microsomes assessed as half life in presence of NADPH incubated upto 45 mins by LC/MS analysis; assay type: ADME, Microsome; settings: 0.75 h
# In short: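 Human or mouse liver microsomes, final protein 0.5 mg/mL, in K/Mg buffer. Compound was added from a 1.5 µM spiking solution containing 0.75 mg/mL microsomes, then preincubated 5 min at 37 °C. The reaction was started with NADPH (6 mM stock) and sampled at 0, 5, 15, 30 and 45 min. Samples were quenched with acetonitrile containing internal standard, centrifuged, and the supernatant analysed by LC/MS.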
# [3] = Metabolic stability in mouse liver microsomes assessed as half life in presence of NADPH incubated upto 45 mins by LC/MS analysis; assay type: ADME, Microsome; settings: 0.75 h
# In short: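 Mouse liver microsomes at 0.5 mg/mL final protein in K/Mg buffer, preincubated 5 min at 37 °C. Reaction started with NADPH (6 mM stock) and sampled at 0, 5, 15, 30 and 45 min. Each sample was quenched with acetonitrile containing internal standard, centrifuged, diluted with water, and analysed by LC/MS for remaining parent.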
# [4] = Tmax in mouse at 10 mg/kg, iv by LC-MS/MS analysis; assay type: ADME, organism-based; settings: in vivo
# [5] = Cmax in mouse at 20 mg/kg, po by LC-MS/MS analysis; assay type: ADME, organism-based; set-up: dose 20 mg/kg, route po; settings: in vivo
# [6] = Cmax in mouse at 10 mg/kg, iv by LC-MS/MS analysis; assay type: ADME, organism-based; set-up: dose 10 mg/kg, route iv; settings: in vivo
# [7] = AUClast in mouse at 20 mg/kg, po by LC-MS/MS analysis; assay type: ADME, organism-based; set-up: dose 20 mg/kg, route po; settings: in vivo
# [8] = AUClast in mouse at 10 mg/kg, iv by LC-MS/MS analysis; assay type: ADME, organism-based; set-up: dose 10 mg/kg, route iv; settings: in vivo
# [9] = Observed AUCinfinity in mouse at 20 mg/kg, po by LC-MS/MS analysis; assay type: ADME, organism-based; set-up: dose 20 mg/kg, route po; settings: in vivo
# [10] = Observed AUCinfinity in mouse at 10 mg/kg, iv by LC-MS/MS analysis; assay type: ADME, organism-based; set-up: dose 10 mg/kg, route iv; settings: in vivo
# [11] = Observed MRTinfinity in mouse at 20 mg/kg, po by LC-MS/MS analysis; assay type: ADME, organism-based; settings: in vivo
# [12] = Observed MRTinfinity in mouse at 10 mg/kg, iv by LC-MS/MS analysis; assay type: ADME, organism-based; settings: in vivo
# [13] = Observed volume of distribution at steady state in mouse at 10 mg/kg, iv by LC-MS/MS analysis; assay type: ADME, organism-based; settings: in vivo
# [14] = Oral bioavailability in mouse at 20 mg/kg by LC-MS/MS analysis; assay type: ADME, organism-based; settings: in vivo
# [15] = biological target: Replicase polyprotein 1ab (Severe acute respiratory syndrome coronavirus 2, UniProt P0DTD1); test: Inhibition of full length SARS-CoV-2 3CL protease expressed in Escherichia coli BL21 (DE3) using Dacyl-KTSAVLQSGFRKME-Edans fluorogenic peptide as substrate pre-incubated for 10 mins followed by substrate addition by FRET assay
# [16] = tested on: Vero C1008; test: Cytotoxicity against African green monkey Vero E6 cells assessed as reduction in cell viability measured after 24 hrs by CCK8 assay; assay type: toxicity, cell-based; settings: chlorocebus sabaeus, vero c1008, 24 h
# [17] = Half life in mouse at 10 mg/kg, iv by LC-MS/MS analysis; assay type: ADME, organism-based; settings: in vivo
# [18] = Half life in mouse at 20 mg/kg, po by LC-MS/MS analysis; assay type: ADME, organism-based; settings: in vivo
# [19] = Tmax in mouse at 20 mg/kg, po by LC-MS/MS analysis; assay type: ADME, organism-based; settings: in vivo
# [20] = Selectivity Index, ratio of CC50 for African green monkey Vero E6 cells to EC50 for antiviral activity against SARS-CoV-2 infected in African green monkey Vero E6; assay type: toxicity, Vero C1008; settings: read-out: Ratio CC50/EC50
SMILES,EC50 [1] [nM],t1/2 [2] [min],t1/2 [3] [min],Tmax [4] [min],Cmax [5] [ng/mL],Cmax [6] [ng/mL],AUClast [7] [ng·h/mL],AUClast [8] [ng·h/mL],AUC [9] [ng·h/mL],AUC [10] [ng·h/mL],MRT [11] [min],MRT [12] [min],F [14] [%],IC50 [15] [nM],other results
CC(C)(C)[C@H](NC(=O)C(F)(F)F)C(=O)N1C[C@H]2[C@@H]([C@H]1C(=O)N[C@H](C#N)C[C@@H]1CCNC1=O)C2(C)C,580,37.93,4.64,4.98,2521.64,9630,2308.32,3336.46,2311.94,3361.32,51,23.4,34.59,,"Vdss ([13]; iv, 10 mg/kg): 1.18 L/kg"
CC(C)(C)[C@H](NS(=O)(=O)C1CC1)C(=O)N1C[C@H]2[C@@H]([C@H]1C(=O)N[C@H](C#N)C[C@@H]1CCNC1=O)C2(C)C,,,,,,,,,,,,,,22.8,
CC(C)(C)[C@H](NC(=O)C(F)(F)F)C(=O)N1CC2(CC2)C[C@H]1C(=O)N[C@H](C#N)C[C@@H]1CCNC1=O,,,,,,,,,,,,,,36.8,
CC(C)(C)[C@H](NS(=O)(=O)C(F)(F)F)C(=O)N1C[C@H]2[C@@H]([C@H]1C(=O)N[C@H](C#N)C[C@@H]1CCNC1=O)C2(C)C,170,652.17,97.89,4.8,2052.36,10500,1901.84,4118.55,1904.9,4120.05,48,17.4,23.09,22.4,CC50 [16]: > 200000 nM; t1/2 [17]: 21 min; t1/2 [18]: 42.6 min; Tmax [19]: 30 min; Vd ([13]; read-out: Vdss): 0.69 L/kg; selectivity ratio [20]: > 1500
CC(C)(C)[C@H](NC(=O)C(F)(F)F)C(=O)N1[C@@H]2CC[C@@H](C2)[C@H]1C(=O)N[C@H](C#N)C[C@@H]1CCNC1=O,,,,,,,,,,,,,,54.6,
